Screens: PubChem BioAssay, several laboratories
Compounds with a hit are over-represented: about 12% of the library has one in this group of screens.
Autophagy mod = modulators of autophagy; calls only at 10 µM (by protocol); actives 0.98% (n = 190,000); MEF GFP-LC3 puncta imaging; test concentration mostly 10 µM; AID 463193;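 active = percentage of spot-positive cells more than 3 SD above its plate mean, without a fluorescence outlier flag or 80% toxicity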
CHOP inh = CHOP inhibition in unfolded protein response; CHO-K1 CHOP-promoter luciferase, tunicamycin-induced, 15-18 h; inhibition, % at 10 µM; actives 3.8% (n = 220,000); AID 2732;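 active = compounds that reduced the stress-induced luciferase reporter signal by more than about 70% of percent inhibition, limit read from the data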
b-catenin transl = alters nuclear translocation of beta-catenin in HeLa cells; immunofluorescence imaging; actives 0.3% (n = 190,000); nuclear translocation activity, % at 5 µM; AID 1665;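 active = nuclear translocation activity above 50% at 5 µM, with a well cell count of 50 or more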;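 also: per-cell ratio of nuclear to cytoplasmic median beta-catenin stain intensity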
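Read-out: Nuclear/cytoplasmic beta-catenin signal ratio, % activation | Assay system: Human HeLa cell line | Times: 24 h compound exposure at 37°C, 5% CO2 | Signal: Fluorescence imaging of beta-catenin antibody stain plus DAPI | Dosing: 5 µM primary, 0.02–20 µM confirmation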
L major viab = reduces viability of Leishmania major promastigotes; resazurin fluorescence viability; inhibition, % at 10 µM; actives 9% (n = 200,000); in the data active = inhibition above about 50%;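 also: promastigotes grown with compound for 44 hours at 28 °C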
MT stabilizer = stabilizes microtubules in HeLa cells | HeLa tubulin immunostaining HCS, 24 h; share of cells brighter than vehicle mean+2SD | % tubulin-high responders, % at 10 µM | actives 0.83% (n = 200,000) | AID 2205;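 active = plate Z-score above 3 for both tubulin-high and condensed-nucleus cell shares, with cell loss under 80%, at 10 µM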;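 also: anti alpha tubulin signal scored within the nucleus-defined area of each cell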
Dynein transport = dynein cargo transport inhibition. 3617.4 mouse cells, GR-EGFP nuclear translocation imaging; test concentration mostly 20 µM; stimulated with dexamethasone, 1 µM; stronger effect = lower value. z-score, hits read low. actives 0.47% (n = 220,000). AID 1381;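 active = plate z-score of nuclear minus cytoplasmic receptor signal below a set negative limit, without overly bright fluorescence or cell loss, cut at about -3.5 in these data, passing the limit was not always enough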;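 also: z-score of nuclear minus cytoplasmic ring GR-EGFP intensity difference per well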
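Medium: Induction medium lacking tetracycline, stripped serum | Probe or stimulus: 1.0 µM final dexamethasone stimulus | Schedule: 48 h induction, then 1 h compound, then 30 min agonist, 37 °C | Signal: Automated 10x imaging of fixed Hoechst-stained cells | Evaluation: Per-cell GR-EGFP intensity, nucleus versus surrounding cytoplasmic ring, well-averaged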
Of the large screens only hits and unclear results are named; the others gave an inactive call.

CN(Cc1cn(C)nc1-c1ccc(Oc2ccccc2)cc1)C1CCOC1 (centres undefined)	none (no result: Autophagy mod, L major viab, MT stabilizer)
CCOc1cc(/C=N/Nc2nc(-c3cccs3)c(NC(C)=O)s2)ccc1O	none (no result: Autophagy mod, L major viab, MT stabilizer)
Cc1ccc(S(=O)(=O)Cc2ccc(C(=O)N3CCN(c4cc(C)ccc4C)CC3)o2)cc1	CHOP inh 95, MT stabilizer 29
COc1ccc(C(=O)OC(C(=O)c2ccccc2)c2ccccc2)cc1 (centres undefined)	CHOP inh 72
COC(=O)C(NC(C)=O)(Nc1ccc(C)cn1)C(F)(F)F (centres undefined)	none (no result: Autophagy mod, L major viab, MT stabilizer)
C=C(C)C1CC=C(C)/C(=N/NC(=O)CNc2ccc(C)cc2C)C1 (centres undefined)	none
Cc1ccc(NC(=O)CSc2nnc(-c3ccco3)c(-c3ccco3)n2)cc1	b-catenin transl 97, L major viab 96, MT stabilizer 29
O=C(Cn1nnc(-c2ccc(CN3CCOCC3)cc2)n1)N(c1ccccc1)c1ccccc1	L major viab 70
O=C(/C=C/c1ccccc1)NC(=S)NNC(=O)c1cnccn1	none (no result: Autophagy mod, L major viab, MT stabilizer)
CC1CCN(CCOCCOc2ccc(Br)cc2Cl)CC1	L major viab 99
O=C(CN1CCN(S(=O)(=O)c2ccccc2)CC1)Nc1cccc(C(F)(F)F)c1	CHOP inh 79
CNc1nc(N)c(C(=O)C23CC4CC(CC(C4)C2)C3)s1	L major viab 100
O=C(CCCCn1c(=O)c2ccccc2n(Cc2ccccc2)c1=O)NC1CCN(Cc2ccccc2)CC1	L major viab 73
O=C(O)CCC(=O)NNc1ccccc1[N+](=O)[O-]	none
COC(=O)c1ccc(=O)n(Cc2ccco2)c1	none
O=C(COc1ccc(Cl)cc1Cl)N/N=C/CCc1ccccc1	CHOP inh 75
COc1ccc(C(=O)NCC(=O)N/N=C/c2cn[nH]c2-c2ccccc2)cc1	none
O=c1[nH]c(-c2ccccc2F)nc2c1sc(=S)n2Cc1ccccc1	Autophagy mod active
CC(C)Nc1nc(NC(C)C)nc(N(C#N)CCOc2ccc(Cl)cc2Cl)n1	L major viab 81
CCCCSc1nc(CCC)cc(=O)[nH]1	none
COc1cccc(C2=CC(c3ccc(N(C)C)cc3)n3nnnc3N2)c1 (centres undefined)	MT stabilizer 42
NS(=O)(=O)c1ccc(NC(=O)C(=O)NCCC(=O)O)cc1	none (no result: Autophagy mod, L major viab, MT stabilizer)
CC(C)c1ccc(NS(=O)(=O)c2ccc(Cl)nc2)cc1	none
CCN1CCN(C(c2cc3cccc(C)c3[nH]c2=O)c2nnnn2Cc2ccccc2)CC1 (centres undefined)	none
CCCCOc1ccc(OCCNS(=O)(=O)N(C)C)cc1	none
Cc1ccc(C)c(N2CCN(C(=O)c3ccc(CS(=O)(=O)c4ccccc4C)o3)CC2)c1	none (no result: CHOP inh, b-catenin transl)
COP(=O)(OC)c1nc(-c2ccccc2)oc1NCc1ccccc1	none
Cc1ccccc1-n1c(SCC(=O)N2CCC(C(=O)O)CC2)nnc1-c1ccncc1	none
CC1CCN(S(=O)(=O)c2ccc3c(c2)oc(=O)n3CC(=O)NCc2ccc3c(c2)OCO3)CC1	CHOP inh 83.3 (no result: b-catenin transl)
COc1ccc(-c2nn(C)c(=O)c3ccccc23)cc1NC(=O)Cn1nc(-c2ccccc2)c2ccccc2c1=O	L major viab 65
COc1c(C)cc(C(=O)C2CCCN(Cc3cnc(N4CCOCC4)s3)C2)cc1C (centres undefined)	L major viab 100
O=C(c1cc2ccccc2o1)N1CCC(N2CCC(C(=O)N3CCCC3)CC2)CC1	L major viab 50
CCc1cccc(CC)c1N(COC)C(=O)Cn1ccccc1=N	Autophagy mod active
COc1ccc(-c2nn(-c3ccccc3)cc2/C=C/C(=O)OCC(=O)Nc2ccc(C#N)cc2)cc1	L major viab 92.2 (no result: b-catenin transl)
C=C(C)C1CC=C(C)/C(=N/NC(=O)c2ccc(NC(=O)CCC)cc2)C1 (centres undefined)	L major viab 100
Cc1cccc(NC(=S)N2CCN(Cc3ccccc3)CC2)c1C	none
COc1cc(NC(=O)c2cnc(N)s2)cc(C(=O)Nc2cccc(C(F)(F)F)c2)c1	none (no result: Autophagy mod, L major viab, MT stabilizer)
O=C(O)CC12CC3CC(C1)CC(n1ncc(NCc4ccc5c(c4)OCO5)c(Cl)c1=O)(C3)C2	none
COCCN1Cc2cccc(C(=O)Nc3c(C)cc(C)cc3C)c2C1=O	L major viab 72
CC(=O)Nc1cccc(CNCc2cccc(NC(C)=O)c2)c1	none
COc1cccc(C2C=C(c3ccc(OC)cc3OC)Nc3nnnn32)c1 (centres undefined)	MT stabilizer 30 (no result: CHOP inh, b-catenin transl)
Cc1ccc(-c2nnc(Nc3ccc4c(c3)nc(C)n4C)c3ccccc23)cc1	L major viab 100.7
CC(C)(C)c1cc(-c2n[nH]c(=S)n2-c2ccc(Cl)cc2)n[nH]1	none (no result: Autophagy mod, L major viab, MT stabilizer)
Cc1cccc(C)c1NCc1nnc(SCC(=O)Nc2nc(-c3ccccc3)cs2)n1-c1ccccc1	none
COC(=O)c1ccccc1C(=O)N1CCCC(CCC(=O)NCc2ccc(F)c(F)c2)C1 (centres undefined)	none
Cc1ccc(CN2CCN(Cc3cn[nH]c3C3CCCCC3)CC2CCO)cc1 (centres undefined)	none
O=C(Nc1ccc(F)cc1)N(CCCN1CCOCC1)Cc1cc2cc3c(cc2[nH]c1=O)OCCO3	none
CC(C)(C)c1cc(C(=O)NCc2cc(F)cc3c2OCOC3)n(Cc2ccccc2)n1	none (no result: Autophagy mod, L major viab, MT stabilizer)
CN(C(=O)COc1ccc(Br)cc1Cl)C1CCCCC1	none
Cc1c(-c2cccc(NC(=O)c3cccs3)c2)nc2ncccn12	L major viab 75.2
C/C(=C/CCC(C)[C@H]1CC[C@@]2(C)C3=C(CC[C@]12C)[C@@]1(C)CCC(=O)C(C)(C)[C@@H]1CC3)C(=O)O (some centres undefined)	CHOP inh 74
O=C(NCc1cccs1)C(=O)NCC(c1ccco1)N1CCN(c2ccccc2F)CC1 (centres undefined)	none
C=C(C)C1CC=C(C)/C(=N/NC(=O)c2ccccc2[N+](=O)[O-])C1 (centres undefined)	L major viab 63
O=C(NCC(c1cccnc1)N1CCN(c2ccccc2F)CC1)c1ccco1 (centres undefined)	L major viab 89
CN1CCN(S(=O)(=O)c2ccc(-c3ccccc3)cc2)CC1	L major viab 86 (no result: b-catenin transl)
Cc1cc(O)ccc1N/C=C(\C#N)c1nc2ccccc2o1	CHOP inh 73
O=C(COc1ccc(Cl)c(Cl)c1)NN1C(=O)C2C(C1=O)C1C=CC2C12CC2 (centres undefined)	none
CCn1c(COc2ccccc2C)nnc1SCC(=O)CC(=O)Nc1ccccc1	none
CCCCOc1ccc(C(=O)CCN2CCOCC2)cc1	L major viab 76
CC(C)(C)c1ccc(/C=N/OCC(=O)NCc2ccccc2)cc1	none
COc1ccc2ccccc2c1C(O)c1nccn1C (centres undefined)	CHOP inh 84
CC(=O)Nc1cccc2c1C(=O)N(c1ccc(OC(C)=O)cc1)C2=O	none
N#CC(c1ccccc1)c1ccc(C(=O)c2ccc(F)cc2)cc1 (centres undefined)	L major viab 59.9 (no result: b-catenin transl)
